Test results: ChEMBL document CHEMBL1127826, “Inhibitors of acyl-CoA:cholesterol acyltransferase (ACAT). 7. Development of a series of substituted N-phenyl-N'-[(1-phenylcyclopentyl)methyl]ureas with enhanced hypocholesterolemic activity” (J Med Chem, 1994)
Each block holds one compound with its values, some of them ahead of it.

How the values were obtained:
[1] = target: T1, Acyl-CoA:cholesterol acyltransferase (Oryctolagus cuniculus, UniProt Q95214); test: Tested for in vitro inhibition against Acyl coenzyme A:cholesterol acyltransferase of intestinal microsomes in cholesterol-fed rabbits; design: species or system Microsome
T1 sequence (Q95214 whole entry): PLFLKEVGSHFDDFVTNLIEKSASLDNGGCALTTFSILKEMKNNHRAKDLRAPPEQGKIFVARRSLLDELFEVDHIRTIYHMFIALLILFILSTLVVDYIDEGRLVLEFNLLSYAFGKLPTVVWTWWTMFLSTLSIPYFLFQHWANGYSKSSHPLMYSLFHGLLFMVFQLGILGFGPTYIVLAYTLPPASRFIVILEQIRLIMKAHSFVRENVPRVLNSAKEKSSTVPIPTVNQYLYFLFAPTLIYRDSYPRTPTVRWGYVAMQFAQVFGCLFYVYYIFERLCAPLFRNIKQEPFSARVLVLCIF
Method in brief: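 Microsomes were prepared from intestine of cholesterol-fed rabbits. ACAT activity was measured using [1-14C]oleoyl-CoA as substrate. Each determination was run in triplicate.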

[2] = Compound was evaluated for the distribution coefficient at pH 7.4; format: physicochemical; details: octanol/water, read-out: logD
[3] = test system: Rattus norvegicus; test: Compound was evaluated in experiment 1 for Change in High density lipoproteins at 0.3 (mg/kg) dose; format: functional
Method in brief: (§1)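 Chronic model in male Sprague-Dawley rats (200-225 g). Rats were fed chow with peanut oil 5.5%, cholesterol 1.5% and cholic acid ad libitum for 2 weeks. Test article was given by gavage once daily (morning) in the second week, as a CMC/Tween aqueous suspension. Blood was taken by cardiac puncture under ether 24 h after the last dose. Plasma total, HDL and nonHDL cholesterol were measured with an Abbott VP analyzer using dextran sulfate precipitation, reported as mg/dL and % change from control. Controls were cholesterol-fed rats and rats switched to chow in week 2.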

[4] = test system: Rattus norvegicus; test: Compound was evaluated in experiment 1 for Change in High density lipoproteins at 1.0 (mg/kg) dose; format: functional; method in brief: as §1
[5] = test system: Rattus norvegicus; test: Compound was evaluated in experiment 1 for Change in total cholesterol at 0.3 (mg/kg) dose; format: functional; method in brief: as §1
[6] = test system: Rattus norvegicus; test: Compound was evaluated in experiment 1 for Change in total cholesterol at 1.0 (mg/kg) dose; format: functional; method in brief: as §1
[7] = test system: Rattus norvegicus; test: Compound was evaluated in experiment 1 for Change in total cholesterol at 10 (mg/kg) dose; format: functional; method in brief: as §1
[8] = test system: Rattus norvegicus; test: Compound was evaluated in experiment 1 for Change in total cholesterol at 3.0 (mg/kg) dose; format: functional; method in brief: as §1
[9] = test system: Rattus norvegicus; test: Compound was evaluated for the percentage change in total cholesterol in peanut oil (5.5%)-cholic acid (0.3%)-cholesterol (1.5%)-fed rats at 30 mg/kg; format: functional
[10] = organism: Rattus norvegicus; test: Percent change in total cholesterol in peanut oil (5.5%)-, cholic acid (0.3%)-, Cholesterol (1.5%)-fed rats after a single dose.; format: functional
Method in brief: (§2)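 Male Sprague-Dawley rats (200-225 g), n=5-7/group, given a single oral dose at 4 p.m. as a suspension in 1.5% CMC/0.2% Tween-20 in water (50 mg/kg); controls received vehicle alone. The rats then had free access to chow with peanut oil, cholesterol and cholic acid. At 8 a.m. next day they were bled by cardiac puncture under ether, and serum total cholesterol was measured as % change versus controls (unpaired two-tailed t-test).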

[11] = test system: Rattus norvegicus; test: Compound was evaluated in experiment 1 for Change in High density lipoproteins at 10 (mg/kg) dose; format: functional; method in brief: as §1
[12] = test system: Rattus norvegicus; test: Compound was evaluated in experiment 1 for Change in High density lipoproteins at 3.0 (mg/kg) dose; format: functional; method in brief: as §1
[13] = test system: Rattus norvegicus; test: Compound was evaluated in experiment 1 for change in non High density lipoprotein at the doses at 0.3 (mg/kg) dose; format: functional; method in brief: as §1
[14] = test system: Rattus norvegicus; test: Compound was evaluated in experiment 1 for change in non High density lipoprotein at the doses at 10 (mg/kg) dose; format: functional; method in brief: as §1
[15] = test system: Rattus norvegicus; test: Compound was evaluated in experiment 1 for change in non High density lipoprotein at the doses at 3.0 (mg/kg) dose; format: functional; method in brief: as §1
[16] = test system: Rattus norvegicus; test: Compound was evaluated in experiment 1 for change in non High density lipoprotein at the doses at 1.0 (mg/kg) dose; format: functional; method in brief: as §1
[17] = test system: Rattus norvegicus; test: Compound was evaluated in experiment 1 for High density lipoproteins at 0.3 (mg/kg) dose; format: functional; method in brief: as §1
[18] = test system: Rattus norvegicus; test: Compound was evaluated in experiment 1 for High density lipoproteins at 1.0 (mg/kg) dose; format: functional; method in brief: as §1
[19] = test system: Rattus norvegicus; test: Compound was evaluated in experiment 1 for High density lipoproteins at 10 (mg/kg) dose; format: functional; method in brief: as §1
[20] = test system: Rattus norvegicus; test: Compound was evaluated in experiment 1 for High density lipoproteins at 3.0 (mg/kg) dose; format: functional; method in brief: as §1
[21] = test system: Rattus norvegicus; test: Compound was evaluated in experiment 1 for non High density lipoproteins at 0.3 (mg/kg) dose; format: functional; method in brief: as §1
[22] = test system: Rattus norvegicus; test: Compound was evaluated in experiment 1 for non High density lipoproteins at 1.0 (mg/kg) dose; format: functional; method in brief: as §1
[23] = test system: Rattus norvegicus; test: Compound was evaluated in experiment 1 for non High density lipoproteins at 10 (mg/kg) dose; format: functional; method in brief: as §1
[24] = test system: Rattus norvegicus; test: Compound was evaluated in experiment 1 for non High density lipoproteins at 3.0(mg/kg) dose; format: functional; method in brief: as §1
[25] = test system: Rattus norvegicus; test: Compound was evaluated in experiment 1 for Total cholesterol at 0.3 (mg/kg) dose; format: functional; design: unit not given beside the values; method in brief: as §1
[26] = test system: Rattus norvegicus; test: Compound was evaluated in experiment 1 for Total cholesterol at 1.0 (mg/kg) dose; format: functional; design: unit not given beside the values; method in brief: as §1
[27] = test system: Rattus norvegicus; test: Compound was evaluated in experiment 1 for Total cholesterol at 10 (mg/kg) dose; format: functional; design: unit not given beside the values; method in brief: as §1
[28] = test system: Rattus norvegicus; test: Compound was evaluated in experiment 1 for Total cholesterol at 3.0 (mg/kg) dose; format: functional; design: unit not given beside the values; method in brief: as §1
[29] = organism: Rattus norvegicus; test: Percent change in total cholesterol in peanut oil (5.5%) - cholic acid (0.3%) - Cholesterol (1.5%) fed rats after a single dose; format: functional; method in brief: as §2

- IC50 [1]: 44 nM
- logD [2]: 5.23
Compound: CC(C)c1cccc(C(C)C)c1NC(=O)NCC1(c2cccc(CBr)c2)CCCC1
- Delta TC [29]: -26%

- IC50 [1]: 440 nM
- logD [2]: 3.64
Compound: CC(C)c1cccc(C(C)C)c1NC(=O)NCC1(c2cccc(CN)c2)CCCC1
- Delta TC [10]: -49%

- IC50 [1]: 25 nM
Compound: Cc1ccc(C2(CNC(=O)Nc3c(C(C)C)cccc3C(C)C)CCCC2)cc1
- Delta TC [29]: -70%

- IC50 [1]: 50 nM
Compound: Cc1ccc(C2(CNC(=O)Nc3c(C(C)C)cccc3C(C)C)CCCC2)c(C)c1
- Delta TC [29]: -50%

- IC50 [1]: 18 nM
Compound: CC(C)c1cccc(C(C)C)c1NC(=O)NCC1(c2ccccc2C(F)(F)F)CCCC1
- Delta TC [29]: -50%

- IC50 [1]: 56 nM
Compound: Cc1cc(C)c(C2(CNC(=O)Nc3c(C(C)C)cccc3C(C)C)CCCC2)c(C)c1
- Delta TC [29]: -24%

- IC50 [1]: 23 nM
Compound: CC(C)c1cccc(C(C)C)c1NC(=O)NCC1(c2ccc(F)cc2)CCCC1
- Delta TC [29]: -57%

- IC50 [1]: 39 nM
Compound: Cc1ccc(C)c(C2(CNC(=O)Nc3c(C(C)C)cccc3C(C)C)CCCC2)c1
- Delta TC [29]: -48%

- IC50 [1]: 32 nM
Compound: CC(C)c1cccc(C(C)C)c1NC(=O)NCC1(c2ccc(Cl)cc2)CCCC1
- Delta TC [29]: -64%

- IC50 [1]: 67 nM
- logD [2]: 4.87
Compound: CC(C)c1cccc(C(C)C)c1NC(=O)NCC1(c2cccc(CN(C)C)c2)CCCC1.Cl
- Delta TC [9]: -46%
- Delta TC [10]: -44%

- IC50 [1]: 15 nM
Compound: Cc1cccc(C2(CNC(=O)Nc3c(C(C)C)cccc3C(C)C)CCCC2)c1
- Delta TC [29]: -52%

More lines, now with the values behind:

Compound: CCCCN(CCCC)Cc1cccc(C2(CNC(=O)Nc3c(C(C)C)cccc3C(C)C)CCCC2)c1
- IC50 [1]: 16 nM
- logD [2]: 6.05
- Change HDL -C [3]: 16%
- Change HDL -C [4]: -16%
- Change TC [5]: -14%
- Change TC [6]: -12%
- Change TC [7]: -4%
- Change TC [8]: -34%
- Delta TC [9]: -63%
- Delta TC [10]: -25%
- Change HDL -C [11]: -21%
- Change HDL -C [12]: 8%
- Change non HDL-C [13]: -15%
- Change non HDL-C [14]: -3%
- Change non HDL-C [15]: -36%
- Change non HDL-C [16]: -12%
- HDL-C [17]: 12
- HDL-C [18]: 10
- HDL-C [19]: 9
- HDL-C [20]: 12
- Non-HDL-C [21]: 258
- Non-HDL-C [22]: 266
- Non-HDL-C [23]: 293
- Non-HDL-C [24]: 194
- TC [25]: 271
- TC [26]: 276
- TC [27]: 302
- TC [28]: 206

Compound: CC(C)c1cccc(C(C)C)c1NC(=O)NCC1(c2cccc(CC#N)c2)CCCC1
- IC50 [1]: 24 nM
- logD [2]: 3.61
- Delta TC [10]: -31%

Compound: CC(C)c1cccc(C(C)C)c1NC(=O)NCC1(c2cc(C(F)(F)F)cc(C(F)(F)F)c2)CCCC1
- IC50 [1]: 57 nM
- Delta TC [29]: -32%

Compound: CC(C)c1cccc(C(C)C)c1NC(=O)NCC1(c2cccc(C(F)(F)F)c2)CCCC1
- IC50 [1]: 27 nM
- Delta TC [29]: -45%

Compound: CC(C)c1cccc(C(C)C)c1NC(=O)NCC1(c2cccc(CN(CCO)CCO)c2)CCCC1
- logD [2]: 3.55
- Delta TC [9]: -63%
- Delta TC [10]: -33%

Compound: CC(C)c1cccc(C(C)C)c1NC(=O)NCC1(c2ccc(CC(C)(C)C)cc2)CCCC1
- IC50 [1]: 159 nM
- Delta TC [29]: -53%

Compound: CC(C)c1cccc(C(C)C)c1NC(=O)NCC1(c2cccc(CN3CCN(C)CC3)c2)CCCC1
- IC50 [1]: 16 nM
- logD [2]: 5.28
- Change HDL -C [3]: 2%
- Change HDL -C [4]: 27%
- Change TC [5]: 3%
- Change TC [6]: -33%
- Change TC [7]: -51%
- Change TC [8]: -24%
- Delta TC [9]: -66%
- Delta TC [10]: -21%
- Change HDL -C [11]: 60%
- Change HDL -C [12]: 8%
- Change non HDL-C [13]: 3%
- Change non HDL-C [14]: -55%
- Change non HDL-C [15]: -25%
- Change non HDL-C [16]: -36%
- HDL-C [17]: 12
- HDL-C [18]: 15
- HDL-C [19]: 19
- HDL-C [20]: 12
- Non-HDL-C [21]: 313
- Non-HDL-C [22]: 195
- Non-HDL-C [23]: 135
- Non-HDL-C [24]: 227
- TC [25]: 325
- TC [26]: 209
- TC [27]: 154
- TC [28]: 239

Compound: CC(C)c1cccc(C(C)C)c1NC(=O)NCC1(c2ccc(C(F)(F)F)cc2)CCCC1
- IC50 [1]: 66 nM
- Delta TC [29]: -39%

Compound: CC(=O)OCCN(CCOC(C)=O)Cc1cccc(C2(CNC(=O)Nc3c(C(C)C)cccc3C(C)C)CCCC2)c1
- IC50 [1]: 33 nM
- logD [2]: 4.55
- Delta TC [9]: -71%
- Delta TC [10]: -35%

Compound: CC(C)c1cccc(C(C)C)c1NC(=O)NCC1(c2cccc(CN3CCOCC3)c2)CCCC1
- logD [2]: 4.37
- Change HDL -C [3]: 16%
- Change HDL -C [4]: 10%
- Change TC [5]: -24%
- Change TC [6]: -13%
- Change TC [7]: -63%
- Change TC [8]: -31%
- Delta TC [9]: -70%
- Delta TC [10]: -47%
- Change HDL -C [11]: 162%
- Change HDL -C [12]: 40%
- Change non HDL-C [13]: -26%
- Change non HDL-C [14]: -71%
- Change non HDL-C [15]: -33%
- Change non HDL-C [16]: -14%
- HDL-C [17]: 14
- HDL-C [18]: 13
- HDL-C [19]: 30
- HDL-C [20]: 16
- Non-HDL-C [21]: 224
- Non-HDL-C [22]: 260
- Non-HDL-C [23]: 84
- Non-HDL-C [24]: 202
- TC [25]: 237
- TC [26]: 273
- TC [27]: 118
- TC [28]: 218
